Measured values taken from paper PMC4128174 (European journal of medicinal chemistry, 2014).
Changes are numbered by the printed parent chain. Each block holds one molecule with its values, some of them ahead of it.

Legend:
[1] = molecular target: T1, IDE E341A (Homo sapiens, UniProt P14735, E341A); assay: Hydrolysis of dual labelled Aβ16–23 by the E341A exosite mutant; format: biochemical
T1 sequence (P14735 1-1019 E341A): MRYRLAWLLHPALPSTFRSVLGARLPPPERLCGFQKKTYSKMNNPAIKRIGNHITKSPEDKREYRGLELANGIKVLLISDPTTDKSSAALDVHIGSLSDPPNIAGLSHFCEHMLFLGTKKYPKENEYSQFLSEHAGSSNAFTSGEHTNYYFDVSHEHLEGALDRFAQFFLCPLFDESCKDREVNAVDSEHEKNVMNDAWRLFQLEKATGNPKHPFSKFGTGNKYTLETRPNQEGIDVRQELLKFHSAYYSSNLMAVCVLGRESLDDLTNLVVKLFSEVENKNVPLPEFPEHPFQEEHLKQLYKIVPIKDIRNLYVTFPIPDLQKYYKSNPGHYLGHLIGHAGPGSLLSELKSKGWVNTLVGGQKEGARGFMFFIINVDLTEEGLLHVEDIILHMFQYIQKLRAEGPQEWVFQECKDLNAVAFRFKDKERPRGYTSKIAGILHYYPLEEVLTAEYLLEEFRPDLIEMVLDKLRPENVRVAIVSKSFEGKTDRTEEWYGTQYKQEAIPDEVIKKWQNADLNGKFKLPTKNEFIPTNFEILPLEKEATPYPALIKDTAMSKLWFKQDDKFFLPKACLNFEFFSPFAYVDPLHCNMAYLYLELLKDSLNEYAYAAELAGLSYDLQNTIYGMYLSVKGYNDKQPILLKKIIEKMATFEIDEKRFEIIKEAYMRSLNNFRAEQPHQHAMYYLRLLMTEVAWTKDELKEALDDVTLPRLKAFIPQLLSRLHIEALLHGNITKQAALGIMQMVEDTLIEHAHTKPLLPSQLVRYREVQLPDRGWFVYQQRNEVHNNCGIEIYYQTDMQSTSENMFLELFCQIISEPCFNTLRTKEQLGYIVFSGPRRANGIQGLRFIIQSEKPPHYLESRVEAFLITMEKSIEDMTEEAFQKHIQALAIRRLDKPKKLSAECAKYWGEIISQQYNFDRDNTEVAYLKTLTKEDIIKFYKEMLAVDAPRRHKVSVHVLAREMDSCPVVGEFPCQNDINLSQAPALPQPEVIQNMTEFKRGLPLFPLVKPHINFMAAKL

[2] = Cell permeability; format: in vitro ADME
[3] = molecular target: T2, Human recombinant IDE (IDEwt) (Homo sapiens, UniProt P14735); format: biochemical; details: for activity on Aβ16–23 hydrolysis (in words): IDEwt
T2 sequence (P14735 1-1019): T1 sequence (P14735 1-1019 E341A) with A341E

[4] = tested on: hepatocytes; assay: Repression of PEPCK by insulin on hepatocytes; format: cell-based
[5] = tested on: SH-SY5Y neuroblastoma cells (APPswe, APPwt); assay: Cellular assay in the amyloid pathway; format: cell-based, human
Method in brief: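 SH-SY5Y cells stably expressing human APP751 Swedish or […], grown in DMEM/10% FCS at 37 °C, 5% CO2. Treated 24 h after seeding with vehicle or test compound (10 mM DMSO stock). Medium cleared at 1000 × g and assayed by ELISA: Aβ1–40 diluted 1:10, Aβ1–42 undiluted. Duplicates from three experiments, normalised to untreated cells. RIPA lysates immunoblotted: 12 µg Bis-Tris gel; CTFs 30 µg Tris-Tricine gel.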

[6] = Cell medium stability; format: in vitro ADME
[7] = Solubility in PBS from a DMSO stock solution; format: physicochemical
[8] = tested on: β-pancreatic cells; assay: Insulin secretion by β-pancreatic cells; format: cell-based
[9] = molecular target: T3, hIDE (Homo sapiens, UniProt P14735); assay: Hydrolysis of unlabelled native insulin by hIDE; format: biochemical; details: at 100µM
T3 sequence (P14735 1-1019): T1 sequence (P14735 1-1019 E341A) with A341E

[10] = LogD7.4, PBS/octanol partition from a DMSO stock solution; format: physicochemical; details: compared with 5
[11] = 0.1 or 10 µM, 24 h and 48 h, APPswe and APPwt SY5Y

activity on Aβ16–23 hydrolysis (in words) [3]: completely abolish activity
Structure (SMILES): COC(=O)[C@H](Cc1c[nH]cn1)NC(=O)CN(CC(=O)O)C(=O)c1ccccc1 [Compound 7, (S)-2-(2-(Benzoyl-carboxymethyl-amino)-acetylamino)-3-(1H-imidazol-4-yl)-propionic acid methyl ester]

repression of PEPCK by insulin on hepatocytes [4]: nor modify
half-life [6]: 11.3 h
solubility (in words) [7]: good solubility
residual activation of insulin hydrolysis [9]: 50 % of 5 activity
logD7.4 (in words) [10]: higher
Structure (SMILES): CNC(=O)[C@H](Cc1c[nH]cn1)NC(=O)CN(CCCc1ccccc1)CC(=O)OC [Compound 8, ((((S)-2-(1H-Imidazol-4-yl)-1-methylcarbamoyl-ethyl-carbamoyl)-methyl)-(3-phenylpropyl)-amino)-acetic acid methyl ester]
effect on APP holoproteins and on CTFs [5]: No effect
extracellular levels of Aβ1–40 [5, 11]: dose-dependent increase
extracellular levels of Aβ1–42 [5, 11]: dose-dependent increase
level of insulin secreted by β-pancreatic cells [8]: did neither affect

More lines, now with the values behind:

Structure (SMILES): COC(=O)[C@H](Cc1c[nH]cn1)NC(=O)CN(CC(=O)O)Cc1ccccc1 [Compound 1, (S)-2-[2-(Benzyl-carboxymethyl-amino)-acetylamino]-3-(1H-imidazol-4-yl)-propionic acid methyl ester]
behaviour as inhibitor [1]: full inhibitor

Structure (SMILES): CNC(=O)[C@H](Cc1c[nH]cn1)NC(=O)CN(CCCc1ccccc1)CC(=O)O [Compound 5, ((((S)-2-(1H-Imidazol-4-yl)-1-methylcarbamoyl-ethylcarbamoyl)-methyl)-(3-phenylpropyl)-amino)-acetic acid]
crossing of cell membranes (in words) [2]: does not cross easily cell membranes

Structure (SMILES): COC(=O)[C@H](Cc1ccccc1)NC(=O)CN(CC(=O)O)Cc1ccccc1 [Compound 6, (S)-2-(2-(Benzyl-carboxymethyl-amino)-acetylamino)-3-phenyl-propionic acid methyl ester]
activity on Aβ16–23 hydrolysis (in words) [3]: completely abolish activity

Structure (SMILES): O=C(O)CN(CCN(CC(=O)O)CC(=O)O)CC(=O)O [EDTA, reference compound]
inhibition by reference inhibitor ([3]; at 2 mM): 100%
